Among the data in ChEMBL document CHEMBL1275275, “Preparation of new polycyclic compounds derived from benzofurans and furochromones. An approach to novel 1,2,3-thia-, and selena-diazolofurochromones of anticipated antitumor activities” (Eur J Med Chem, 2010) are IC50 values, retold here.

≈ marks a conversion by molar mass, not a printed value.

Holding throughout (format): functional, cell-based
The subject of one assay is HeLa. Kind of assay: Antitumor activity against human HeLa cells. In a few lines:
(§1)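 In vitro cytotoxicity against human carcinoma cell lines. Surviving fraction was plotted against drug concentration to give survival curves. IC50 was read from these curves as the dose reducing survival to 50%, in µg/ml.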

The next assay concerns HepG2. Kind of assay: Antitumor activity against human HepG2 cells. In a few lines:
as §1

Another assay deals with MCF7. Nature of the assay: Antitumor activity against human MCF7 cells. Summed up:
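Human MCF-7 breast carcinoma cells treated in vitro across a range of drug concentrations. Surviving fraction plotted against concentration to give survival curves. IC50 (µg/ml), the dose that reduces survival to 50%, read from these curves. Doxorubicin served as reference drug.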

The subject of a further assay is HCT-116. Nature of the assay: Antitumor activity against human HCT116 cells. Summed up: as §1
The mark [1] stands for this setting: Homo sapiens, MCF7, read-out: IC50.

Consider `COc1c2c(cc3occc13)OC(C)(C)c1[se]nnc1-2`, for which the IC50 in the assay on HeLa turned out to be 6.02 mg/L (≈ 18 µM); with HepG2 it was 11.5 mg/L (≈ 34.3 µM); with MCF7 (setting [1]) it was 5.56 mg/L (≈ 16.6 µM); in the assay with HCT-116 it was 4.8 mg/L (≈ 14.3 µM).

Regarding `COc1c(C(/C=C(\C)N2CCCC2)=C2C(=O)c3ccccc3C2=O)c(O)cc2occc12`, in the assay on MCF7 (setting [1]), the IC50 came out at 15.5 mg/L (≈ 36.1 µM).

Take `COc1c2c(c(OC)c3occc13)OC(C)(C)c1[se]nnc1-2`: the IC50 in the assay with HeLa stood at 4.35 mg/L (≈ 11.9 µM); in the assay on HepG2, 15.9 mg/L (≈ 43.5 µM); in the assay with MCF7 (setting [1]), 15.8 mg/L (≈ 43.3 µM); in the assay on HCT-116 it was 4.65 mg/L (≈ 12.7 µM).

Take `COc1c2occc2c(OC)c2c(C=C(C)N3CCCC3)c(C#N)c(=N)oc12`: the half-inhibitory concentration (IC50) in the assay on HeLa was determined as 5.11 mg/L (≈ 13.5 µM); in the assay with HepG2, 10.9 mg/L (≈ 28.7 µM); in the assay on MCF7 (setting [1]) it was 8.61 mg/L (≈ 22.7 µM); in the assay with HCT-116 it was 4.8 mg/L (≈ 12.7 µM).

With `COc1c2c(c(OC)c3occc13)OC1(CCCCC1)C/C2=N\NC(N)=O`, the IC50 was 4.19 mg/L (≈ 11.2 µM) in the assay on HeLa, 8.61 mg/L (≈ 23.1 µM) in the assay with HepG2, 10.6 mg/L (≈ 28.4 µM) in the assay on MCF7 (setting [1]) and 4.04 mg/L (≈ 10.8 µM) with HCT-116.

In the case of `COc1c2c(cc3occc13)OC(C)(C)C/C2=N\NC(N)=O`, the IC50 in the assay on MCF7 (setting [1]) is 10.9 mg/L (≈ 35.9 µM).

On to `CCC1(C)Oc2c(c(OC)c3ccoc3c2OC)-c2nn[se]c21` (stereo not drawn), for which the half-maximal inhibitory concentration (IC50) with HeLa turned out to be 6.02 mg/L (≈ 15.9 µM); with HepG2 it was 9.53 mg/L (≈ 25.1 µM); in the assay with MCF7 (setting [1]) it was 12.7 mg/L (≈ 33.5 µM); in the assay with HCT-116, 8.92 mg/L (≈ 23.5 µM).

Consider `COc1c(C(/C=C(\C)N2CCCC2)=C2C(=O)c3ccccc3C2=O)c(O)c(OC)c2occc12`, for which the half-maximal inhibitory concentration (IC50) with MCF7 (setting [1]) was determined as 13.2 mg/L (≈ 28.7 µM).

For the molecule `CCC1(C)C/C(=N\NC(N)=O)c2c(c(OC)c3occc3c2OC)O1` (stereo not drawn), the concentration for half-maximal inhibition (IC50) with MCF7 (setting [1]) turned out to be 13.9 mg/L (≈ 40 µM).

In the case of `COc1c2c(c(OC)c3occc13)OC1(CCCCC1)c1snnc1-2`, in the assay with MCF7 (setting [1]), the IC50 turned out to be 14.9 mg/L (≈ 41.6 µM).

`COc1c2c(c(OC)c3occc13)OC1(CCCCC1)c1[se]nnc1-2`: the IC50 came out at 5.57 mg/L (≈ 13.7 µM) with HeLa, 9.53 mg/L (≈ 23.5 µM) with HepG2, 15 mg/L (≈ 37 µM) in the assay on MCF7 (setting [1]) and 4.19 mg/L (≈ 10.3 µM) with HCT-116.

`COc1c2c(cc3occc13)OC1(CCCCC1)c1snnc1-2`: the IC50 in the assay on MCF7 (setting [1]) turned out to be 15.9 mg/L (≈ 48.4 µM).

As to `COc1c2c(cc3occc13)OC1(CCCCC1)c1[se]nnc1-2`, the IC50 in the assay with HeLa is 7.24 mg/L (≈ 19.3 µM); in the assay on HepG2, 14.6 mg/L (≈ 38.9 µM); in the assay on MCF7 (setting [1]), 16.5 mg/L (≈ 44 µM); in the assay on HCT-116 it was 3.89 mg/L (≈ 10.4 µM).

In the case of `COc1c2c(c(OC)c3occc13)OC(C)(C)C/C2=N\NC(N)=O`, the concentration for half-maximal inhibition (IC50) in the assay with MCF7 (setting [1]) stood at 20.8 mg/L (≈ 62.4 µM).

For `COc1c2occc2c(OC)c2c(C=C(C)N3CCCCC3)c(C#N)c(=N)oc12`, the IC50 in the assay on HeLa is 4.8 mg/L (≈ 12.2 µM); with HepG2, 8.46 mg/L (≈ 21.5 µM); in the assay on MCF7 (mcf7), “Not Active”; in the assay on HCT-116, 4.34 mg/L (≈ 11 µM).

As to `COc1c2c(cc3occc13)OC1(CCCCC1)C/C2=N\NC(N)=O`, in the assay on MCF7 (setting [1]), the 50% inhibitory concentration (IC50) is 14 mg/L (≈ 40.8 µM).

Turning to `COc1cccc2c1C(=O)c1c(O)c3c(c(O)c1C2=O)C[C@@](O)(C(=O)CO)C[C@@H]3O[C@H]1C[C@H](N)[C@H](O)[C@H](C)O1` [DOXORUBICIN], the 50% inhibitory concentration (IC50) was 4.19 mg/L (≈ 7.71 µM) with HeLa, 3.73 mg/L (≈ 6.86 µM) in the assay on HepG2 and 3.73 mg/L (≈ 6.86 µM) with HCT-116.

Usually IC50 stands for the concentration that gives 50% inhibition.
